# Laboratory results published in ChEMBL document CHEMBL2424590, “4-[18F]Fluoro-m-hydroxyphenethylguanidine: a radiopharmaceutical for quantifying regional cardiac sympathetic nerve density with positron emission tomography” (J Med Chem, 2013).
# Key:
# [1] = Drug uptake in rhesus macaque monkey heart at 5 to 6 mCi, iv after 90 mins by PET analysis in presence of 0.010 mg/kg to 1 mg/kg desipramine; assay type: ADME, organism-based, Macaca mulatta; details: in vivo, 1.5 h
# How it was run: (§1)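 Same monkey for all studies. Desipramine (0.010, 0.0316, 0.10 or 1.0 mg/kg; n = 1 each) in 2.0 mL saline infused i.v. over 20 min, with tracer injected 10 min after the infusion ended; 4 control studies. ROIs on myocardium and basal LV blood pool drawn on summed final four frames. Cp(t) derived from Cwb(t) × intact fraction × Cp/Cwb. Ki from compartmental modelling and Kp as Patlak slope, fitted against DMI dose to a variable-slope sigmoidal model.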
# Pancreas [2] = test: Biodistribution in Sprague-Dawley rat pancreas at 20 to 120 uCi, iv after 60 mins by gamma counting analysis; assay type: ADME, organism-based; details: in vivo, 1 h
# How it was run: (§2)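 Sprague-Dawley rats (280–330 g), 2 male and 2 female per time point (5, 30, 60, 120 min), under light isoflurane, received a tail-vein bolus of 20–120 μCi tracer in 0.05–0.10 mL isotonic 60 mM sodium phosphate, pH 5.4. Tissues were weighed and gamma-counted. Decay-corrected dpm/g was normalized to injected dpm per kg body weight (%ID·kg/g).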
# [3] = Drug uptake in rhesus macaque monkey myocardium at 0.1 mCi by Patlak plot analysis; assay type: ADME, tissue-based, Macaca mulatta; details: in vivo; how it was run: as §1
# Lung [4] = test: Biodistribution in Sprague-Dawley rat lung at 20 to 120 uCi, iv after 60 mins by gamma counting analysis; assay type: ADME, organism-based; details: in vivo, 1 h; how it was run: as §2
# Nucleic Acid [5] = test: Ratio of drug level in heart to liver in rhesus macaque monkey at 5 to 6 mCi, iv after 90 mins by PET analysis; assay type: ADME, organism-based, Macaca mulatta; details: in vivo, 1.5 h
# Heart = test: Biodistribution in Sprague-Dawley rat heart at 20 to 120 uCi, iv after 60 mins by gamma counting analysis; assay type: ADME, organism-based; details: in vivo, 1 h; how it was run: as §2
# Brain [6] = test: Biodistribution in Sprague-Dawley rat brain at 20 to 120 uCi, iv after 5 mins by gamma counting analysis; assay type: ADME, organism-based; details: in vivo; how it was run: as §2
# Blood [7] = test: Drug uptake in rhesus macaque monkey whole blood at 0.1 mCi after 10 to 85 mins by gamma counting analysis; assay type: ADME, tissue-based, Macaca mulatta
# Spleen [8] = test: Biodistribution in Sprague-Dawley rat spleen at 20 to 120 uCi, iv after 5 mins by gamma counting analysis; assay type: ADME, organism-based; details: in vivo
# How it was run: (§3)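 Male and female rats (2 per sex per time point, 280–330 g) under light isoflurane given tail-vein bolus of 20–120 μCi tracer in 0.05–0.10 mL isotonic 60 mM sodium phosphate, pH 5.4. Tissues sampled at 5, 30, 60 or 120 min, weighed and gamma-counted. Decay-corrected dpm per gram normalised to injected dpm and body weight, given as %ID·kg/g.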
# [9] = Drug uptake in rhesus macaque monkey cortex 5 to 6 mCi, iv after 90 mins by PET analysis; assay type: ADME, organism-based, Macaca mulatta; details: in vivo, 1.5 h
# Pancreas [10] = test: Biodistribution in Sprague-Dawley rat pancreas at 20 to 120 uCi, iv after 120 mins by gamma counting analysis; assay type: ADME, organism-based; details: in vivo, 2 h; how it was run: as §2
# Brain [11] = test: Biodistribution in Sprague-Dawley rat brain at 20 to 120 uCi, iv after 60 mins by gamma counting analysis; assay type: ADME, organism-based; details: in vivo, 1 h; how it was run: as §2
# Spleen [12] = test: Biodistribution in Sprague-Dawley rat spleen at 20 to 120 uCi, iv after 120 mins by gamma counting analysis; assay type: ADME, organism-based; details: in vivo, 2 h; how it was run: as §2
# Adrenal [13] = test: Biodistribution in Sprague-Dawley rat adrenal at 20 to 120 uCi, iv after 60 mins by gamma counting analysis; assay type: ADME, organism-based, Adrenal tissue; details: in vivo, 1 h; how it was run: as §2
# Bone [14] = test: Biodistribution in Sprague-Dawley rat bone at 20 to 120 uCi, iv after 60 mins by gamma counting analysis; assay type: ADME, organism-based, Bone element; details: in vivo, 1 h; how it was run: as §2
# Rattus norvegicus = test: Biodistribution in Sprague-Dawley rat uterus at 20 to 120 uCi, iv after 120 mins by gamma counting analysis; assay type: ADME, organism-based; details: in vivo, 2 h; how it was run: as §3
# Bone [15] = test: Biodistribution in Sprague-Dawley rat bone at 20 to 120 uCi, iv after 30 mins by gamma counting analysis; assay type: ADME, organism-based, Bone element; details: in vivo, 0.5 h; how it was run: as §2
# [16] = Drug excretion in rat urinary bladder at 0.5 mCi by PET analysis; details: in vivo
# Muscle tissue [17] = test: Biodistribution in Sprague-Dawley rat muscle at 20 to 120 uCi, iv after 30 mins by gamma counting analysis; assay type: ADME, organism-based; details: in vivo, 0.5 h; how it was run: as §2
# [18] = Drug uptake in Sprague-Dawley rat heart sympathetic neurons measured per gram wet mass of heart at 2 uCi/mL administered as infusion for 10 mins measured after 120 mins by gamma counting analysis; assay type: ADME, tissue-based; details: sympathetic neuron, 2 h
# How it was run: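 Isolated working rat hearts perfused with 54 μM corticosterone in all perfusates to block uptake-2. Tracer infused at <10 nM total mass for 10 min to measure neuronal uptake rate (mL/min/g wet), then switched to normal perfusate to follow clearance over 2 h.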
# Ovary = test: Biodistribution in Sprague-Dawley rat ovary at 20 to 120 uCi, iv after 30 mins by gamma counting analysis; assay type: ADME, organism-based, Female gonad; details: in vivo, 0.5 h
# How it was run: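 Sprague-Dawley rats (280–330 g) under light isoflurane received a tail-vein bolus of 20–120 μCi tracer in 0.05–0.10 mL isotonic 60 mM sodium phosphate, pH 5.4. Sampling was at 5, 30, 60 or 120 min. […] were weighed and gamma-counted. Decay-corrected dpm/g was normalized to injected dpm per kg body weight (%ID·kg/g).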
# Kidney = test: Biodistribution in Sprague-Dawley rat kidney at 20 to 120 uCi, iv after 120 mins by gamma counting analysis; assay type: ADME, organism-based; details: in vivo, 2 h; how it was run: as §2
# Nucleic Acid [19] = test: Ratio of drug level in plasma to whole blood in rhesus macaque monkey at 5 to 6 mCi, iv by RP-HPLC analysis; assay type: ADME, organism-based, Macaca mulatta; details: in vivo
# How it was run: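 Venous monkey blood samples taken during PET were centrifuged 1 min at 12000 × g to separate plasma from RBCs. 0.1 mL aliquots of whole blood and plasma were gamma-counted, and decay-corrected counts gave Cp/Cwb for each sample. A pre-scan sample spiked with 0.1 mCi tracer was incubated 60–70 min at 37 °C and processed the same way.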
# [20] = Drug uptake in rhesus macaque monkey lung at 5 to 6 mCi, iv after 90 mins by PET analysis; assay type: ADME, organism-based, Macaca mulatta; details: in vivo, 1.5 h
# Spleen [21] = test: Biodistribution in Sprague-Dawley rat spleen at 20 to 120 uCi, iv after 30 mins by gamma counting analysis; assay type: ADME, organism-based; details: in vivo, 0.5 h; how it was run: as §2
# Liver = test: Biodistribution in Sprague-Dawley rat liver at 20 to 120 uCi, iv after 5 mins by gamma counting analysis; assay type: ADME, organism-based; details: in vivo; how it was run: as §2
# Lung [22] = test: Biodistribution in Sprague-Dawley rat lung at 20 to 120 uCi, iv after 120 mins by gamma counting analysis; assay type: ADME, organism-based; details: in vivo, 2 h; how it was run: as §2
# Muscle tissue [23] = test: Biodistribution in Sprague-Dawley rat muscle at 20 to 120 uCi, iv after 60 mins by gamma counting analysis; assay type: ADME, organism-based; details: in vivo, 1 h; how it was run: as §2
# Muscle tissue [24] = test: Biodistribution in Sprague-Dawley rat muscle at 20 to 120 uCi, iv after 5 mins by gamma counting analysis; assay type: ADME, organism-based; details: in vivo; how it was run: as §2
# Nucleic Acid [25] = test: Ratio of drug level in heart to blood in rhesus macaque monkey at 5 to 6 mCi, iv after 90 mins by PET analysis; assay type: ADME, organism-based, Macaca mulatta; details: other tissue, 1.5 h
# Adrenal [26] = test: Biodistribution in Sprague-Dawley rat adrenal at 20 to 120 uCi, iv after 30 mins by gamma counting analysis; assay type: ADME, organism-based, Adrenal tissue; details: in vivo, 0.5 h; how it was run: as §2
# Blood [27] = test: Biodistribution in Sprague-Dawley rat blood at 20 to 120 uCi, iv after 120 mins by gamma counting analysis; assay type: ADME, organism-based; details: in vivo, 2 h; how it was run: as §2
# [28] = Drug uptake in rhesus macaque monkey left ventricle at 5 to 6 mCi, iv after 90 mins by PET analysis; assay type: ADME, organism-based, Macaca mulatta, Heart left ventricle; details: in vivo, 1.5 h
smiles,measurement,setting,value
N=C(N)NCCc1ccc([18F])c(O)c1,Drug uptake,[1],Not Active
same,Drug uptake,Pancreas [2],0.172 %IDKg/g
same,Kp,[3],0.302 mL/min/g
same,Drug uptake,Lung [4],0.091 %IDKg/g
same,Ratio,Nucleic Acid [5],2.5
same,Drug uptake,Heart,0.526 %IDKg/g
same,Drug uptake,Brain [6],0.004 %IDKg/g
same,SUV,Blood [7],3.6
same,Drug uptake,Spleen [8],0.268 %IDKg/g
same,Drug uptake,[9],Active
same,Drug uptake,Pancreas [10],0.121 %IDKg/g
same,Drug uptake,Brain [11],0.002 %IDKg/g
same,Drug uptake,Spleen [12],0.235 %IDKg/g
same,Drug uptake,Adrenal [13],0.193 %IDKg/g
same,Drug uptake,Bone [14],0.027 % ID/g
same,Drug uptake,Rattus norvegicus,0.081 %IDKg/g
same,Drug uptake,Bone [15],0.039 %ID·kg/g
same,Drug excretion,[16],19.9 %ID
same,Drug uptake,Muscle tissue [17],0.025 %ID·kg/g
same,Kup,[18],0.77 mL/min
same,Drug uptake,Ovary,0.171 %IDKg/g
same,Drug uptake,Kidney,0.078 %IDKg/g
same,Ratio,Nucleic Acid [19],1.25
same,Drug uptake,[20],Not Active
same,Drug uptake,Spleen [21],0.262 %IDKg/g
same,Drug uptake,Liver,0.477 %IDKg/g
same,Drug uptake,Lung [22],0.036 %IDKg/g
same,Drug uptake,Muscle tissue [23],0.016 % ID/g
same,Drug uptake,Muscle tissue [24],0.019 % ID/g
same,Ratio,Nucleic Acid [25],3
same,Drug uptake,Adrenal [26],0.181 %IDKg/g
same,Drug uptake,Blood [27],0.009 % ID/g
same,Drug uptake,[28],Active
